Measurements from ChEMBL document CHEMBL1125277, “Novel cerebroprotective agents with central nervous system stimulating activity. 1. Synthesis and pharmacology of 1-amino-7-hydroxyindan derivatives” (1991).

Tests used:
Assay type in all cases: functional
Mus musculus [1] = experiment: Antihypoxic effect tested by the survival time (SVT) in mice at a dose of 100 mg/kg; design: unit: % of control
Outline: (§1)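 Male ICR mice (20–30 g), groups of 10, dosed 0.25 h (iv, sc or ip) or 1 h (oral) before test. Mice placed in desiccator evacuated to 210 mmHg. Survival time measured from pump start to cessation of respiration, capped at 900 s. Activity expressed as % of control survival time; Wilcoxon sum test.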

Mus musculus [2] = experiment: Antihypoxic effect by the survival time (SVT) in mice at a dose of 30 mg/kg administered intraperitoneally in mice; details: route intraperitoneal; outline: as §1
Mus musculus [3] = experiment: Time of recovery of righting reflux (RRT) in seconds was measured after administration of 100 mg/kg orally in mice for the promotional effect on recovery from coma
Outline: (§2)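 Male ICR mice (20–30 g) were dosed orally 1 h before concussion was induced, and saline-dosed mice served as controls. Times to recovery of righting reflex and of spontaneous movement were recorded in seconds. Brains were examined post mortem, and mice with contused brain wounds were excluded. Statistics used the Wilcoxon sum test.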

Mus musculus [4] = experiment: Time of recovery of spontaneous movement (SMT) in seconds was measured after administration of 100 mg/kg orally in mice for the promotional effect on recovery from coma; outline: as §2
Mus musculus [5] = experiment: Antihypoxic effect by the survival time (SVT) in mice at a dose of 30 mg/kg administered subcutaneously in mice; design: unit: % of control; details: route subcutaneous; outline: as §1
Mus musculus [6] = experiment: Time of recovery of spontaneous movement (SMT) in seconds was measured after administration of 40 mg/kg intraperitoneally in mice for the promotional effect on recovery from coma; details: route intraperitoneal
Outline: (§3)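 Male ICR mice (20–30 g); concussion-induced coma model of head injury. Control mice received the same amount of physiological saline. Brains examined post mortem and mice with contused wounds excluded. Recovery times in seconds (righting reflex or spontaneous movement) expressed as % of control; Wilcoxon sum test.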

Mus musculus [7] = experiment: Antihypoxic effect by the survival time (SVT) in mice at a dose of 40 mg/kg administered intraperitoneally in mice; details: route intraperitoneal; outline: as §1
Mus musculus [8] = experiment: Time of recovery of righting reflux (RRT) in seconds was measured after administration of 40 mg/kg intraperitoneally in mice for the promotional effect on recovery from coma; details: route intraperitoneal; outline: as §3
Mus musculus [9] = experiment: Time of recovery of righting reflux (RRT) in seconds was measured after administration of 200 mg/kg perorally in mice for the promotional effect on recovery from coma; details: route oral; outline: as §2
Mus musculus [10] = experiment: Antihypoxic effect by the survival time (SVT) in mice at a dose of 3 mg/kg administered intravenously in mice; details: route intravenous; outline: as §1
Mus musculus [11] = experiment: Time of recovery of spontaneous movement (SMT) in seconds was measured after administration of 200 mg/kg perorally in mice for the promotional effect on recovery from coma; details: route oral; outline: as §2
Mus musculus [12] = experiment: Time of recovery of spontaneous movement (SMT) in seconds was measured after administration of 2.5 mg/kg intravenously in mice for the promotional effect on recovery from coma; details: route intravenous
Outline: (§4)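 This is the concussion-induced coma model in male ICR mice (20–30 g), with saline-treated controls. Righting-reflex and spontaneous-movement recovery times were recorded in seconds. Animals with contused brain wounds at post-mortem were excluded. Groups were compared by Wilcoxon sum test.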

Mus musculus [13] = experiment: Time of recovery of righting reflux (RRT) in seconds was measured after administration of 2.5 mg/kg intravenously in mice for the promotional effect on recovery from coma; details: route intravenous; outline: as §4
Mus musculus [14] = experiment: Antihypoxic effect by the survival time (SVT) in mice at a dose of 100 mg/kg administered intraperitoneally in mice; outline: as §1

Compound	SVT (Mus musculus [1])	RRT (Mus musculus [3]; route oral) [s]	SMT (Mus musculus [4]; route oral) [s]	SVT (Mus musculus [5])	also measured
Cl.NC1CCc2c(O)cccc21 (configuration not stated)	103.9	–	–	–	–
Cc1cc(C(C)(C)C)c(O)c2c1CCC2N.Cl (configuration not stated)	–	90.6	113.5	–	SVT (Mus musculus [2]): 252.8
Cc1ccc(O)c2c1CCC2N.Cl (configuration not stated)	98.4	40.1	42.6	157.8	–
Cc1cc([N+](=O)[O-])c(O)c2c1CCC2N.Cl (configuration not stated)	–	–	–	189.7	–
Cc1cc(I)c(O)c2c1CCC2N.Cl (configuration not stated)	–	81.1	92.3	184.6	–
COc1c(C)cc(C)c2c1C(N)C(C)(c1ccccc1)C2.Cl (configuration not stated)	117.9	25	23.9	–	–
Cc1cc(C)c2c(c1O)C(N)C(c1ccccc1Cl)C2.Cl (configuration not stated)	151	35.8	33.8	–	–
Cc1cc(C)c2c(c1O)C(N)C(C)(Cc1ccccc1)C2.Cl.O (configuration not stated)	197	33	28.8	–	–
CCCC(C)C1(CC)C(=O)N=C([O-])NC1=O.[Na+] (configuration not stated) [PENTOBARBITAL SODIUM]	–	–	–	–	SMT (Mus musculus [6]): 283 s; SVT (Mus musculus [7]): 306.7; RRT (Mus musculus [8]): 494 s
Cc1ccccc1C1Cc2c(C)cc(C)c(O)c2C1N.Cl (configuration not stated)	161.3	44.4	45.9	–	–
CC(=O)Nc1cc(C)c2c(c1O)C(N)CC2.Cl (configuration not stated)	–	–	–	46.8	–
Cc1cc(C)c2c(c1O)C(N)C(C)(C)C2.Cl (configuration not stated)	288	37.2	53.9	298.1	–
Cc1cc(C)c2c(c1O)C(N)CC2.Cl (configuration not stated)	255.7	51.4	61.4	303.4	–
CN(C)CCCN1c2ccccc2CCc2ccccc21.Cl [IMIPRAMINE HYDROCHLORIDE]	67.9	113.4	115.5	–	–
Cc1cc(C)c2c(c1O)C(N)C(C)(Cc1ccccc1)C2.Cl (configuration not stated)	167.3	29.9	32.6	–	–
CCCc1cc(CC)c2c(c1O)C(N)CC2.Cl (configuration not stated)	206.8	94.4	116.3	194.3	–
CC(C)(C)c1cc(C(C)(C)C)c2c(c1O)C(N)CC2.Cl (configuration not stated)	119.2	160.2	157.6	–	SVT (Mus musculus [2]): 171.3
Cc1cc(Br)c(O)c2c1CCC2N.Cl (configuration not stated)	130.1	81.5	83.4	308	–
Cc1cc(C)c2c(c1O)C(N)C(c1ccccc1)C2.Cl (configuration not stated)	149.1	31.1	37.6	–	SVT (Mus musculus [2]): 185.7

Compound	SVT (Mus musculus [1])	RRT (Mus musculus [3]; route oral) [s]	SMT (Mus musculus [4]; route oral) [s]	SVT (Mus musculus [5])	also measured
Cc1cc(C)c2c(c1O)C(N)C(C)C2.Cl (configuration not stated)	237.7	79.1	71	–	–
Cc1cc(CC(C)C)c(O)c2c1CCC2N.Cl (configuration not stated)	149.9	59.3	76.1	281.4	–
CNC1CCc2c(C)cc(C)c(O)c21.Cl (configuration not stated)	–	57.9	55.8	177.5	–
CN(C)CCOC(=O)COc1ccc(Cl)cc1 [MECLOFENOXATE]	106	–	–	–	RRT (Mus musculus [9]): 53.8 s; SVT (Mus musculus [10]): 133; SMT (Mus musculus [11]): 63.8 s
CCCCNC1CCc2c(C)cc(C)c(O)c21.Cl (configuration not stated)	187.3	55.3	57.7	–	–
CCCc1ccc2c(c1O)C(N)CC2.Cl (configuration not stated)	158	70.5	79.5	138	–
Cl.NC1CCc2c(Cl)cc(Cl)c(O)c21 (configuration not stated)	–	–	–	65.8	–
Cc1cc(C)c2c(c1O)C(N)C(Cc1ccccc1)C2.Cl (configuration not stated)	148	47	38.6	–	–
NC(=O)[C@@H]1CCCN1C(=O)[C@H](Cc1c[nH]cn1)NC(=O)[C@@H]1CCC(=O)N1 [PROTIRELIN]	–	–	–	–	SVT (Mus musculus [10]): 43.4; SMT (Mus musculus [12]): 40.9 s; RRT (Mus musculus [13]): 40.8 s
Cl.NC1CCc2cccc(O)c21 (stereo in doubt; 11a)	–	102	99.1	–	SVT (Mus musculus [1]; 100 mg/kg): 204.8
CCC(C)c1cc(C)c2c(c1O)C(N)CC2.Cl (configuration not stated)	234.8	18.9	23.3	276.5	–
CCc1cc(C)c2c(c1O)C(N)C(c1ccccc1)C2.Cl (configuration not stated)	97.4	89.2	94.4	–	–
VITAMIN E	178	–	–	–	RRT (Mus musculus [3]): 92.2 s; SMT (Mus musculus [4]): 83.5 s; SVT (Mus musculus [14]): 96.7
COc1c(C)cc(C)c2c1C(N)C(C)(C)C2.Cl (configuration not stated)	164.3	43.6	39.2	–	–
Cc1cc(C(C)(C)C)c(O)c(C(C)(C)C)c1 [BUTYLATED HYDROXYTOLUENE]	87.6	69.6	80.9	–	SVT (Mus musculus [14]; route intraperitoneal): 358.8
Cc1cc(C)c2c(c1O)C(N)C(C)(c1ccccc1)C2.Cl (configuration not stated)	171.6	34.1	34.7	–	–
Cl.NC1CCc2cccc(O)c21 (stereo in doubt; 11b)	–	–	–	–	SVT (Mus musculus [1]; 100 mg/kg): 78
Cc1cc(CN)c(O)c2c1CCC2N.Cl (configuration not stated)	110.2	69.9	79.3	74.3	–
CCCc1cc(C)c2c(c1O)C(N)CC2.Cl (configuration not stated)	205.3	–	–	244.6	–
